Converted amounts (≈) assume the structure as drawn.
Assays:
Assay type in all cases: functional
Candida albicans = test: Antifungal activity against Candida albicans by broth microdilution method
Procedure, shortened: (§1)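 Fungal panel of Candida albicans, Candida parapsilosis, Aspergillus niger and Cryptococcus neoformans, tested in vitro by standard NCCLS broth microdilution. The yeast susceptibility reference cited is M27-A.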

Cryptococcus neoformans = test: Antimicrobial activity against Cryptococcus neoformans by broth microdilution method; procedure, shortened: as §1
Staphylococcus aureus = test: Antibacterial activity against Staphylococcus aureus by broth microdilution method
Procedure, shortened: (§2)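 In vitro broth microdilution following the NCCLS standard for bacteria (M7-A5). The test panel was Bacillus subtilis, Staphylococcus aureus, Klebsiella pneumoniae and Pseudomonas aeruginosa.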

Pseudomonas aeruginosa = test: Antibacterial activity against Pseudomonas aeruginosa by broth microdilution method; procedure, shortened: as §2
Klebsiella pneumoniae = test: Antibacterial activity against Klebsiella pneumoniae by broth microdilution method; procedure, shortened: as §2
Bacillus subtilis = test: Antibacterial activity against Bacillus subtilis by broth microdilution method; procedure, shortened: as §2
Aspergillus niger = test: Antifungal activity against Aspergillus niger by broth microdilution method; procedure, shortened: as §1
Candida parapsilosis = test: Antifungal activity against Candida parapsilosis by broth microdilution method; settings: Lodderomyces parapsilosis; procedure, shortened: as §1

Molecule | MIC90 (Candida albicans) [µg/mL] | MIC90 (Cryptococcus neoformans) [µg/mL] | MIC90 (Staphylococcus aureus) [µg/mL] | MIC90 (Pseudomonas aeruginosa) [µg/mL] | MIC90 (Klebsiella pneumoniae) [µg/mL] | MIC90 (Bacillus subtilis) [µg/mL] | MIC90 (Aspergillus niger) [µg/mL] | MIC90 (Candida parapsilosis) [µg/mL]
ON=C1C2C(c3cccc(Br)c3)NC(c3cccc(Br)c3)C1C(c1cccc(Br)c1)NC2c1cccc(Br)c1 (centres undefined) | > 128 | > 128 | > 128 | > 128 | > 128 | > 128 | > 128 | > 128
CON=C1C2C(c3cccc(Oc4ccccc4)c3)NC(c3cccc(Oc4ccccc4)c3)C1C(c1cccc(Oc3ccccc3)c1)NC2c1cccc(Oc2ccccc2)c1 (centres undefined) | 64 (≈ 76 µM) | > 128 | > 128 | > 128 | > 128 | > 128 | 128 (≈ 152 µM) | 128 (≈ 152 µM)
CON=C1C2C(c3ccc(OCc4ccccc4)cc3)NC(c3ccc(OCc4ccccc4)cc3)C1C(c1ccc(OCc3ccccc3)cc1)NC2c1ccc(OCc2ccccc2)cc1 (centres undefined) | > 128 | > 128 | > 128 | > 128 | 64 (≈ 71.3 µM) | > 128 | 64 (≈ 71.3 µM) | > 128
CC(C)c1ccc(C2NC(c3ccc(C(C)C)cc3)C3C(=NO)C2C(c2ccc(C(C)C)cc2)NC3c2ccc(C(C)C)cc2)cc1 (centres undefined) | > 128 | > 128 | 128 (≈ 204 µM) | 16 (≈ 25.5 µM) | 128 (≈ 204 µM) | > 128 | > 128 | 32 (≈ 51 µM)
CON=C1C2C(c3ccc(C(C)C)cc3)NC(c3ccc(C(C)C)cc3)C1C(c1ccc(C(C)C)cc1)NC2c1ccc(C(C)C)cc1 (centres undefined) | 128 (≈ 199 µM) | > 128 | 128 (≈ 199 µM) | 16 (≈ 24.9 µM) | 128 (≈ 199 µM) | > 128 | 128 (≈ 199 µM) | 8 (≈ 12.5 µM)
CCCCOc1ccc(C2NC(c3ccc(OCCCC)cc3)C3C(=NOC)C2C(c2ccc(OCCCC)cc2)NC3c2ccc(OCCCC)cc2)cc1 (centres undefined) | > 128 | 32 (≈ 42 µM) | > 128 | 64 (≈ 84 µM) | 64 (≈ 84 µM) | > 128 | 32 (≈ 42 µM) | > 128
Cc1ccccc1C1NC(c2ccccc2C)C2C(=NO)C1C(c1ccccc1C)NC2c1ccccc1C (centres undefined) | 64 (≈ 124 µM) | > 128 | 128 (≈ 248 µM) | 32 (≈ 62.1 µM) | > 128 | > 128 | 64 (≈ 124 µM) | 8 (≈ 15.5 µM)
CON=C1C2C(c3cccc(OC)c3)NC(c3cccc(OC)c3)C1C(c1cccc(OC)c1)NC2c1cccc(OC)c1 (centres undefined) | 128 (≈ 216 µM) | 128 (≈ 216 µM) | 128 (≈ 216 µM) | 64 (≈ 108 µM) | > 128 | > 128 | 16 (≈ 26.9 µM) | > 128
CCCCOc1ccc(C2NC(c3ccc(OCCCC)cc3)C3C(=NO)C2C(c2ccc(OCCCC)cc2)NC3c2ccc(OCCCC)cc2)cc1 (centres undefined) | > 128 | 32 (≈ 42.8 µM) | > 128 | 64 (≈ 85.6 µM) | 64 (≈ 85.6 µM) | > 128 | 32 (≈ 42.8 µM) | > 128
COc1ccccc1C1NC(c2ccccc2OC)C2C(=NO)C1C(c1ccccc1OC)NC2c1ccccc1OC (centres undefined) | > 128 | 32 (≈ 55.2 µM) | > 128 | 16 (≈ 27.6 µM) | 64 (≈ 110 µM) | > 128 | 16 (≈ 27.6 µM) | 32 (≈ 55.2 µM)
CON=C1C2C(c3ccc(Br)cc3)NC(c3ccc(Br)cc3)C1C(c1ccc(Br)cc1)NC2c1ccc(Br)cc1 (centres undefined) | > 128 | > 128 | > 128 | > 128 | > 128 | 64 (≈ 81.1 µM) | > 128 | 16 (≈ 20.3 µM)
C=CCOc1ccc(C2NC(c3ccc(OCC=C)cc3)C3C(=NO)C2C(c2ccc(OCC=C)cc2)NC3c2ccc(OCC=C)cc2)cc1 (centres undefined) | > 128 | > 128 | > 128 | > 128 | 64 (≈ 93.6 µM) | 128 (≈ 187 µM) | 64 (≈ 93.6 µM) | 64 (≈ 93.6 µM)
CSc1ccc(C2NC(c3ccc(SC)cc3)C3C(=NO)C2C(c2ccc(SC)cc2)NC3c2ccc(SC)cc2)cc1 (centres undefined) | 32 (≈ 49.7 µM) | 32 (≈ 49.7 µM) | > 128 | 16 (≈ 24.8 µM) | 32 (≈ 49.7 µM) | > 128 | 16 (≈ 24.8 µM) | 32 (≈ 49.7 µM)
ON=C1C2C(c3ccc(Cl)cc3)NC(c3ccc(Cl)cc3)C1C(c1ccc(Cl)cc1)NC2c1ccc(Cl)cc1 (centres undefined) | 8 (≈ 13.4 µM) | > 128 | 64 (≈ 107 µM) | 32 (≈ 53.6 µM) | 16 (≈ 26.8 µM) | > 128 | 64 (≈ 107 µM) | 128 (≈ 214 µM)
CCOc1ccc(C2NC(c3ccc(OCC)cc3)C3C(=NOC)C2C(c2ccc(OCC)cc2)NC3c2ccc(OCC)cc2)cc1 (centres undefined) | > 128 | 16 (≈ 24.6 µM) | > 128 | 32 (≈ 49.2 µM) | 32 (≈ 49.2 µM) | > 128 | 8 (≈ 12.3 µM) | 128 (≈ 197 µM)
ON=C1C2C(c3cccc(Cl)c3)NC(c3cccc(Cl)c3)C1C(c1cccc(Cl)c1)NC2c1cccc(Cl)c1 (centres undefined) | > 128 | > 128 | > 128 | 64 (≈ 107 µM) | > 128 | > 128 | 64 (≈ 107 µM) | > 128
ON=C1C2C(c3cccc(F)c3)NC(c3cccc(F)c3)C1C(c1cccc(F)c1)NC2c1cccc(F)c1 (centres undefined) | 32 (≈ 60.2 µM) | > 128 | > 128 | 64 (≈ 120 µM) | 64 (≈ 120 µM) | 128 (≈ 241 µM) | 64 (≈ 120 µM) | > 128
CCc1ccc(C2NC(c3ccc(CC)cc3)C3C(=NOC)C2C(c2ccc(CC)cc2)NC3c2ccc(CC)cc2)cc1 (centres undefined) | 128 (≈ 218 µM) | > 128 | > 128 | 32 (≈ 54.6 µM) | 64 (≈ 109 µM) | > 128 | > 128 | 32 (≈ 54.6 µM)
Cc1ccc(C2NC(c3ccc(C)cc3)C3C(=NO)C2C(c2ccc(C)cc2)NC3c2ccc(C)cc2)cc1 (centres undefined) | 64 (≈ 124 µM) | > 128 | > 128 | 32 (≈ 62.1 µM) | > 128 | > 128 | > 128 | 32 (≈ 62.1 µM)
CON=C1C2C(c3cccc(Br)c3)NC(c3cccc(Br)c3)C1C(c1cccc(Br)c1)NC2c1cccc(Br)c1 (centres undefined) | > 128 | > 128 | > 128 | > 128 | > 128 | > 128 | > 128 | > 128
ON=C1C2C(c3ccccc3Cl)NC(c3ccccc3Cl)C1C(c1ccccc1Cl)NC2c1ccccc1Cl (centres undefined) | 16 (≈ 26.8 µM) | 16 (≈ 26.8 µM) | 64 (≈ 107 µM) | 16 (≈ 26.8 µM) | 32 (≈ 53.6 µM) | > 128 | 8 (≈ 13.4 µM) | > 128
CON=C1C2C(c3ccccc3Cl)NC(c3ccccc3Cl)C1C(c1ccccc1Cl)NC2c1ccccc1Cl (centres undefined) | 16 (≈ 26.2 µM) | 16 (≈ 26.2 µM) | 16 (≈ 26.2 µM) | 16 (≈ 26.2 µM) | 4 (≈ 6.54 µM) | > 128 | 2 (≈ 3.27 µM) | > 128
OC(Cn1cncn1)(Cn1cncn1)c1ccc(F)cc1F [FLUCONAZOLE] | 1 (≈ 3.27 µM) | 2 (≈ 6.53 µM) | – | – | – | – | 4 (≈ 13.1 µM) | 2 (≈ 6.53 µM)
GENTAMICIN | – | – | 4 | 16 | 2 | 16 | – | –

Source: ChEMBL document CHEMBL1268976, “Stereocontrolled facile synthesis and antimicrobial activity of oximes and oxime ethers of diversely substituted bispidines” (2010)
